Measurements gathered from unrelated publications.
Each line is one published result; the experiments were not run side by side.
Cell line: MDA-MB-231
Observed: cell growth or viability

| Compound | method | time | IC50 |
| --- | --- | --- | --- |
| O=C(O)CCCc1ccc(N(CCCl)CCCl)cc1 | CCK-8 | 48 h | > 50 µM |
| COC(C(=O)N1C(=O)SCC1C1(OC)CC2CC(CCC(C)C=CC=CCCC(C)=CC(=O)O2)O1)c1ccccc1 (stereo not drawn) | MTT | 72 h | 26.2 µM |
| CC1=CC(=O)c2c(O)cccc2C1=O | MTT | 24 h | 4.4 µM |
| COc1c(O)cc2oc3cc(O)c(CC=C(C)C)c(O)c3c(=O)c2c1CC=C(C)C |  | 48 h | 20.7 µM |
| Nc1cc(I)c(I)cc1N |  | 72 h | 65 µM |
| CO[C@]1([C@@H]2CSC(=O)N2Cc2ccccc2)C[C@H]2C[C@@H](CC[C@H](C)/C=C\C=C\CC/C(C)=C\C(=O)O2)O1 | MTT | 72 h | 6.82 µM |
| CCCc1cc(=O)n2nc(NCc3c(F)cc(Cl)cc3F)c(C#N)c2[nH]1 | ATP luminescence | 72 h | > 50 µM |
| O=C1[O][Pt]2([NH][C@@H]3CCCC[C@H]3[NH]2)[O]C1=O | MTT | 96 h | 2.6 µM |
| C/C1=C/C(=O)O[C@@H]2C[C@@H](CC[C@H](C)/C=C\C=C\CC1)O[C@@](OC(=O)c1ccccc1)([C@@H]1CSC(=O)N1)C2 | MTT | 72 h | 5.05 µM |
| Nc1cc(Br)c(Br)cc1N |  | 72 h | 60 µM |
| C/C1=C/C(=O)O[C@@H]2C[C@@H](CC[C@H](C)/C=C\C=C\CC1)O[C@@](O)([C@@H]1CSC(=O)N1CO)C2 | MTT | 72 h | 2.99 µM |
| N.N.[Cl][Pt][Cl] |  | 24 h | 68.4 µM |
